Source: PubChem BioAssay
Results filed as inconclusive are left out.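 How the source made its calls, unless noted: active means RAM network inhibition above 8.4% in each of two replicates, 3 SD over the compound average; inconclusive means above 8.4% inhibition in only one replicate; inactive means 8.4% inhibition or less in each replicate.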

What was measured:
[1] = S. cerevisiae growth inhibition in permissive medium (OD615), pilot counter-assay for S. cerevisiae lifespan shortening project, permissive growth control (AID 705;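 active means growth inhibition above 25% in both replicates, a cutoff set 3 SD above the mean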); details: OD615, 24 h, at 10 µM, hits give high values
How it was run: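 System: Engineered DeaD yeast | Buffer or medium: SC raffinose/galactose permissive medium | Doses: 10 µM single dose, 0.25% DMSO | Times: 24 h exposure, 30 °C | Measured by: OD615 turbidity read | Read-out: Yeast growth inhibition indicated by reduced 24 h OD615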

[2] = S. cerevisiae growth inhibition in restrictive medium, OD615, pilot screen, restrictive growth control, yeast lifespan reduction project (AID 706;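 active means growth inhibition above a set limit, 3 SD over mean compound inhibition, in both replicates, cut at about 43% in these data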;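 further: modified DeaD lifespan yeast strain shifted to restrictive glucose medium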); details: OD615, 48 h, at 10 µM, hits give high values
How it was run: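 Assay system: engineered S. cerevisiae DeaD strain; Buffer or medium: CSMM-D glucose medium; Dosing: 10 µM compound, 0.25% DMSO; Times: cell pre-growth 4 h, compound exposure 48 h, 30 °C; Detection: absorbance (optical density) measured at 615 nm.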

[3] = doxorubicin toxicity protection in MRP-1 cells – H69AR cells, CellTiter-Glo, duplicate, MRP-1 activator project, pilot screen (AID 807;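 active means viability increase at or above a cutoff of the median across tested compounds plus 3 SD, cut at about 8.5% in these data, passing the limit was not always enough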;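 further: compound pretreatment 18-22 h then 72 h combined with doxorubicin; 0% = doxorubicin alone and 100% = vehicle without doxorubicin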); details: H69AR viability with doxorubicin, CellTiter-Glo luminescence; at 10 µM; hits give high values
[4] = viability of HCT116 without oncogenic beta-catenin – human colon tumor cells, pilot screen (AID 823;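 active means cell viability at or below a set limit in both duplicate runs, the limit being the all-compound median minus 4 SD, cut at about 23% in these data, passing the limit was not always enough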;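 further: 0% = wells killed by 20 µM Hyamine and 100% = untreated DMSO cell wells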); details: HCT116 beta-catenin knockout viability, CellTiter-Glo, 60 h; at 10 µM; hits give low values
[5] = viability of PTEN-null HCT116 cells – cell-based, HCT116 clonal line, CellTiter-Glo, pilot screen (AID 824;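 active means viability at or below 27.92% in each of two runs, the all-compound median minus 4 SD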;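 further: 0% = 20 µM Hyamine control and 100% = vehicle cell control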); details: HCT116 PTEN-deleted viability, 60 h, at 10 µM, hits give low values
[6] = RAM pathway blockade in budding yeast – dse1pr::URA3 reporter, 5-FOA selection, pilot screen (AID 869;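 active means inhibition over a set limit, the all-compound mean plus 3 SD, in both replicate runs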;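 further: 0% = DMSO wells with no growth and 100% = 10 µM 1-NA-PP1 with full growth; RAM network block rescues cells from 5-FOA so hits raise OD615 growth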); details: S. cerevisiae dse1pr::URA3 5-FOA growth, OD615, 2 d; at 10 µM; hits give high values; strain carries analog-sensitive mutant Cbk1 kinase
[7] = RAM signaling pathway blockade in yeast – S. cerevisiae, Pdr1DBD-CYC8 efflux-inhibited sensitized strain, primary screen (AID 1298);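 further: 0% = DMSO untreated cells without growth and 100% = 10 µM 1-NA-PP1 full growth; higher means more yeast growth rescued from 5-FOA killing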; details: S. cerevisiae cbk1-as DSE1-URA3 strain, 5-FOA growth OD615, 2 d; at 50 µM; hits give high values

CC1=C(C(N)=O)C(c2ccccc2)n2nc(-c3cccs3)nc2N1 (stereo not given)
inactive: growth inhibition [1] -9.84% | growth inhibition [2] 2.11% | viability increase [3] -3.8% | viability [4] 101% | viability [5] 93.8% | inhibition [6] 2.46% | RAM network inhibition [7] 3.65%

Cc1onc(-c2ccccc2Cl)c1C(=O)Nc1nnc(-c2ccc(F)cc2)s1
inactive: growth inhibition [1] -16.7% | growth inhibition [2] -1.93% | viability increase [3] 2.9% | viability [4] 98.5% | viability [5] 90.5% | inhibition [6] 2.51% | RAM network inhibition [7] 5.79%

O=C(O)CCc1n[nH]c(=S)[nH]c1=O
inactive: growth inhibition [1] -5.76% | growth inhibition [2] -17.3% | viability increase [3] -1.6% | viability [4] 102% | viability [5] 106% | inhibition [6] 0.76% | RAM network inhibition [7] -0.69%

CCOC(=O)NCc1ccc2[nH]c(C)cc2c1
inactive: growth inhibition [1] -16.1% | growth inhibition [2] -9.38% | viability increase [3] -1.52% | viability [4] 94.5% | viability [5] 97.1% | inhibition [6] -0.465% | RAM network inhibition [7] 4.71%

O=C1c2ccccc2NC(c2ccc3c(c2)OCCO3)N1c1ccc2c(c1)OCCO2 (stereo not given)
inactive: growth inhibition [1] -5.15% | growth inhibition [2] 6.69% | viability increase [3] -2.17% | viability [4] 90.5% | viability [5] 79.5% | inhibition [6] 0.615% | RAM network inhibition [7] 0.98%

CC1CN(c2nc3c(c(=O)[nH]c(=O)n3C)n2Cc2ccccc2F)CC(C)O1 (stereo not given)
inactive: growth inhibition [1] -3.05% | growth inhibition [2] 2.61% | viability increase [3] -1.3% | viability [4] 99.1% | viability [5] 90.7% | inhibition [6] 1.68% | RAM network inhibition [7] 0.95%

O=C(NCCc1ccc(Cl)cc1)C1CC(=O)N(C2CCCCC2)C1 (stereo not given)
inactive: growth inhibition [1] -4.04% | growth inhibition [2] -5.98% | viability increase [3] -0.99% | viability [4] 94.6% | viability [5] 101% | inhibition [6] 1.06% | RAM network inhibition [7] 0.58%

Cc1csc2ncc(C(=O)NCc3ccccn3)c(=O)n12
inactive: growth inhibition [1] -10.9% | growth inhibition [2] 3.67% | viability increase [3] -0.65% | viability [4] 100% | viability [5] 96.7% | inhibition [6] 1.58% | RAM network inhibition [7] 1.6%

CCOc1ccc(C(=O)Nc2c3c(nn2-c2cccc(C)c2C)CS(=O)C3)cc1 (stereo not given)
inactive: growth inhibition [1] -1.6% | growth inhibition [2] 3.53% | viability increase [3] -0.32% | viability [4] 98.4% | viability [5] 96.2% | inhibition [6] 1.62% | RAM network inhibition [7] 2.34%

CCCC(C(=O)N1CCOCC1)N1C(=O)C2C3C=CC(C3)C2C1=O (stereo not given)
inactive: growth inhibition [1] -8.63% | growth inhibition [2] 3.61% | viability increase [3] 0.84% | viability [4] 99% | viability [5] 99% | inhibition [6] 0.215% | RAM network inhibition [7] -0.83%

N#CC1=C(SCc2ccccc2)NC(=O)CC1c1ccc(O)cc1 (stereo not given)
inactive: growth inhibition [1] -12.2% | growth inhibition [2] -15.2% | viability increase [3] -2.66% | viability [4] 98.2% | viability [5] 96.6% | inhibition [6] 0.67% | RAM network inhibition [7] 1.25%

Cc1ccc(C(=O)NCCCC(=O)O)o1
inactive: growth inhibition [1] -6.95% | growth inhibition [2] -1.79% | viability increase [3] -2.22% | viability [4] 97.4% | viability [5] 96.9% | inhibition [6] 0.1% | RAM network inhibition [7] 5.07%

C=CCn1c(-c2ccc(N)cc2)nc2ccccc21
inactive: growth inhibition [1] -6.82% | growth inhibition [2] 3.25% | viability increase [3] -3.72% | viability [4] 93.3% | viability [5] 80.1% | inhibition [6] 1.5% | RAM network inhibition [7] 1.23%

O=C(CN1CCN(C(=O)c2ccco2)CC1)Nc1ccccc1-c1ccccc1
inactive: growth inhibition [1] 6.65% | growth inhibition [2] 6.94% | viability increase [3] -2.16% | viability [4] 91% | viability [5] 86.1% | inhibition [6] 1.32% | RAM network inhibition [7] 3.75%

Cc1cccc(-n2ncc3c(N(C)C4CCCCC4)ncnc32)c1
inactive: growth inhibition [1] 4.55% | growth inhibition [2] 23% | viability increase [3] 2.07% | viability [4] 84.7% | viability [5] 85.8% | inhibition [6] -1.19% | RAM network inhibition [7] 3.02%

CCN(CC)CCNC(=O)c1sc2nc(-c3ccccc3)cn2c1C
inactive: growth inhibition [1] -2.38% | growth inhibition [2] 6.54% | viability increase [3] -1.73% | viability [4] 83.2% | viability [5] 81.4% | inhibition [6] 0.06% | RAM network inhibition [7] 1.57%

COc1ccc(C2CC(=O)C3=C(C2)NC(C)=C(C#N)C3c2ccc(N(C)C)cc2)cc1 (stereo not given)
inactive: growth inhibition [1] -6.35% | growth inhibition [2] 7.55% | viability increase [3] 0.06% | viability [4] 78.5% | viability [5] 75.8% | inhibition [6] 2.72% | RAM network inhibition [7] 5.79%

N#CCCN1CCN(S(=O)(=O)c2ccc(S(=O)(=O)N3CCOCC3)cc2)CC1
inactive: growth inhibition [1] -6.47% | growth inhibition [2] 4.95% | viability increase [3] 0.97% | viability [4] 95.2% | viability [5] 98.8% | inhibition [6] -0.88% | RAM network inhibition [7] -2.16%

CCC(C)NC(=O)CNC(=O)Cn1c(C)cc2ccccc2c1=O (stereo not given)
inactive: growth inhibition [1] -4.49% | growth inhibition [2] -8.84% | viability increase [3] -2.27% | viability [4] 102% | viability [5] 94.2% | inhibition [6] 0.04% | RAM network inhibition [7] 4.72%

COc1ccc(N2CCN(C(=O)c3sc4nc(-c5ccc(F)cc5)cn4c3C)CC2)cc1
inactive: growth inhibition [1] -10.6% | growth inhibition [2] -19.7% | viability increase [3] -4.7% | viability [4] 102% | viability [5] 95.6% | inhibition [6] 2.24% | RAM network inhibition [7] 3.45%

O=C(Cn1ncc2ccccc21)N1CCc2ccccc21
inactive: growth inhibition [1] -9.24% | growth inhibition [2] -14.6% | viability increase [3] -3% | viability [4] 72.2% | viability [5] 84.2% | inhibition [6] 1.26% | RAM network inhibition [7] 3.51%

Cc1ccc(OS(=O)Nc2cccc3nccnc23)cc1 (stereo not given)
inactive: growth inhibition [1] 1.61% | growth inhibition [2] 13.2% | viability increase [3] -4.19% | viability [4] 56.8% | viability [5] 55% | inhibition [6] 1.72% | RAM network inhibition [7] 2.2%

CC(C)c1cc(NC(=O)CSc2nnc(-c3ccccc3F)n2C)on1
inactive: growth inhibition [1] -6.68% | growth inhibition [2] 2.08% | viability increase [3] 0.77% | viability [4] 98% | viability [5] 101% | inhibition [6] 0.705% | RAM network inhibition [7] 3.69%

COc1cccc(C2CC(c3ccccc3OC)n3nc(N)nc3N2)c1 (stereo not given)
inactive: growth inhibition [1] -0.495% | growth inhibition [2] 6.87% | viability increase [3] -1.09% | viability [4] 98.1% | viability [5] 95.2% | inhibition [6] 1.06% | RAM network inhibition [7] 1.98%

COc1ccc(N2CCN(C(=O)c3ccc(CNc4c(N5CCOCC5)c(=O)c4=O)cc3)CC2)cc1
inactive: growth inhibition [1] 5.2% | growth inhibition [2] 8.53% | viability increase [3] -3.13% | viability [4] 96.2% | viability [5] 98.5% | inhibition [6] -0.255% | RAM network inhibition [7] -1.5%

CCOC(=O)c1ccc(CSc2n[nH]c(C)n2)o1
inactive: growth inhibition [1] -3.09% | growth inhibition [2] -7.67% | viability increase [3] -2.58% | viability [4] 97.7% | viability [5] 96.7% | inhibition [6] -1.18% | RAM network inhibition [7] 1.95%

Cc1nnc(SCC(=O)Nc2ccc3c(c2)OCO3)o1
inactive: growth inhibition [1] -0.465% | growth inhibition [2] -12% | viability increase [3] -5.27% | viability [4] 102% | viability [5] 95.1% | inhibition [6] 1.41% | RAM network inhibition [7] 4.08%

Cc1cc(Nc2cccc(C)c2C)n2nc(C)nc2n1
inactive: growth inhibition [1] -17% | growth inhibition [2] -8.21% | viability increase [3] -1.13% | viability [4] 102% | viability [5] 98.3% | inhibition [6] 1.25% | RAM network inhibition [7] 3.39%

CC(=O)NC(CCS(C)(=O)=O)C(=O)Nc1ccc(Oc2ccccc2)cc1 (stereo not given)
inactive: growth inhibition [1] -7.71% | growth inhibition [2] -16.7% | viability increase [3] -0.67% | viability [4] 101% | viability [5] 93.5% | inhibition [6] 1.69% | RAM network inhibition [7] 5.21%

CCN1C(=O)CC(N2CCN(c3ccc(Cl)cc3)CC2)C1=O (stereo not given)
inactive: growth inhibition [1] -18.6% | growth inhibition [2] -7.02% | viability increase [3] 1.46% | viability [4] 98% | viability [5] 94.6% | inhibition [6] 1.04% | RAM network inhibition [7] 4.19%

O=C(C1CCN(S(=O)(=O)c2ccc(F)cc2)CC1)N1CCOCC1
inactive: growth inhibition [1] -6.2% | growth inhibition [2] -6.82% | viability increase [3] 0.84% | viability [4] 103% | viability [5] 103% | inhibition [6] 2.23% | RAM network inhibition [7] 1.75%

CCOC(=O)N1CCN(c2c(N3CCc4ccccc43)c(=O)c2=O)CC1
inactive: growth inhibition [1] -9.63% | growth inhibition [2] 14.6% | viability increase [3] -1.52% | viability [4] 105% | viability [5] 100% | inhibition [6] 2.05% | RAM network inhibition [7] -0.74%

COc1cc(C(c2sc3nc(C)nn3c2O)N2CC(C)OC(C)C2)cc(OC)c1OC (stereo not given)
inactive: growth inhibition [1] -0.68% | growth inhibition [2] -4.15% | viability increase [3] -2.37% | viability [4] 93.6% | viability [5] 90.1% | inhibition [6] 0.73% | RAM network inhibition [7] 2.94%

COc1cccc(-c2cc(C(=O)N3CCN(c4ncccn4)CC3)c3ccccc3n2)c1
inactive: growth inhibition [1] 0.09% | growth inhibition [2] -2.04% | viability increase [3] -6.25% | viability [4] 62% | viability [5] 64% | inhibition [6] 1.14% | RAM network inhibition [7] -0.21%

COc1ccc(OC)c(NC(=O)COC(=O)c2ccc(S(=O)(=O)N3CCOCC3)cc2)c1
inactive: growth inhibition [1] -3.99% | growth inhibition [2] 1.01% | viability increase [3] -1.17% | viability [4] 94.5% | viability [5] 91.9% | inhibition [6] 2.73% | RAM network inhibition [7] 5.32%
